Our source for the inhibition in vivo, Activity and UI values is ChEMBL document CHEMBL1153580, “Synthesis and pharmacological investigation of 3-(substituted 1-phenylethanone)-4-(substituted phenyl)-1, 2, 3, 4-tetrahydropyrimidine-5-carboxylates” (Eur J Med Chem, 2009).

Series [1] relates to Rattus norvegicus. The series is described as follows: Antihypertensive activity in Norwegian albino rat assessed as inhibition of DOCA salt-induced systolic blood pressure at 10 mg/kg, po after 120 mins by non-invasive tail-cuff method. It is filed as functional. As to conditions: Artery, 2 h. In a few lines: (§1)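 Male rats (200–250 g), uninephrectomized under pentobarbital (50 mg/kg i.p.); one week later DOCA s.c. 30–50 mg/kg/week, with 1% w/v NaCl in drinking water. Groups of six, trained in restrainer, tail warmed at 33–34 °C. Compound in 0.5% CMC, 10 mg/kg orally. Systolic pressure read by tail-cuff before dosing and from 1 h after; three readings averaged. ANOVA.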

Series [2] relates to Rattus norvegicus. The series is described as follows: Antihypertensive activity in Norwegian albino rat assessed as inhibition of DOCA salt-induced systolic blood pressure at 10 mg/kg, po after 240 mins by non-invasive tail-cuff method. The format is functional. As to conditions: Artery, 4 h. In a few lines: as §1
Series [3] concerns Rattus norvegicus. The series is described as follows: Antihypertensive activity in Norwegian albino rat assessed as inhibition of DOCA salt-induced systolic blood pressure at 10 mg/kg, po after 300 mins by non-invasive tail-cuff method. The format is functional. As to conditions: Artery, 5 h. In a few lines: as §1
Series [4] concerns Rattus norvegicus. Nature of the series: Antihypertensive activity in Norwegian albino rat assessed as inhibition of DOCA salt-induced systolic blood pressure at 10 mg/kg, po after 30 mins by non-invasive tail-cuff method. The format is functional. The following applies: Artery, 0.5 h.
The test system of series [5] is Rattus norvegicus. Nature of the series: Antihypertensive activity in Norwegian albino rat assessed as inhibition of DOCA salt-induced systolic blood pressure at 10 mg/kg, po after 180 mins by non-invasive tail-cuff method. The format is functional. The following applies: Artery, 3 h. In short, it runs like this: as §1
Series [6] deals with Rattus norvegicus. The series is described as follows: Antihypertensive activity in Norwegian albino rat assessed as inhibition of DOCA salt-induced systolic blood pressure at 10 mg/kg, po after 15 mins by non-invasive tail-cuff method. It is filed as functional. The following applies: Artery, 0.25 h.
In series [7] the test system is Rattus norvegicus. Nature of the series: Antihypertensive activity in Norwegian albino rat assessed as inhibition of DOCA salt-induced systolic blood pressure at 10 mg/kg, po after 420 mins by non-invasive tail-cuff method. The format is functional. As to conditions: Artery, 7 h. In a few lines:
as §1

Series [8] relates to Rattus norvegicus. The series is described as follows: Antihypertensive activity in Norwegian albino rat assessed as inhibition of DOCA salt-induced systolic blood pressure at 10 mg/kg, po after 360 mins by non-invasive tail-cuff method. It is filed as functional. The following applies: Artery, 6 h. In short, it runs like this: as §1
Series [9] has as its system Rattus norvegicus. The series is described as follows: Antiinflammatory activity in Norwegian albino rat assessed as inhibition of carrageenan-induced paw edema at 100 mg/kg, po after administered 60 mins prior to carrageenan-challenge measured after 5 hrs. The format is functional. In a few lines: (§2)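 Compound given orally as 100 mg/kg suspension in 0.5% CMC. 60 min later, carrageenan injected sub-plantar into the left hind paw. Paw volume measured within 30 s of injection, then at 1–5 h. % inhibition = [1−(Dt/Dc)]×100, where Dt and Dc are mean relative paw-volume changes in test and control. ANOVA.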

For series [10], the system named is Mus musculus. The series is described as follows: Analgesic activity against acetic acid-induced writhing in Swiss albino mouse assessed as protection at 20 mg/kg, po. The format is functional. In a few lines:
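Swiss albino mice (25–30 g), six per group, habituated 30 min individually in the test cage. Compound in 1% CMC given p.o. at 20 mg/kg. 1 h later, acetic acid injected i.p.; writhes (arching of back, body elongation, hind-limb extension) counted 5–15 min after injection. % inhibition = (n−n′)/n×100, where n and n′ are mean writhes in control and test.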

Series [11] relates to Rattus norvegicus. The series is described as follows: Antiinflammatory activity in Norwegian albino rat assessed as inhibition of carrageenan-induced paw edema at 100 mg/kg, po after administered 60 mins prior to carrageenan-challenge measured after 1 hr. It is filed as functional. In a few lines: as §2
Series [12] has as its system Rattus norvegicus. Nature of the series: Antihypertensive activity in Norwegian albino rat assessed as inhibition of DOCA salt-induced systolic blood pressure at 10 mg/kg, po after 480 mins by non-invasive tail-cuff method. The format is functional. The following applies: Artery, 8 h. In short, it runs like this:
as §1

Series [13] relates to Rattus norvegicus. The series is described as follows: Antihypertensive activity in Norwegian albino rat assessed as inhibition of DOCA salt-induced systolic blood pressure at 10 mg/kg, po after 60 mins by non-invasive tail-cuff method. The format is functional. As to conditions: Artery, 1 h. In a few lines:
as §1

Series [14] deals with Rattus norvegicus. Nature of the series: Antiinflammatory activity in Norwegian albino rat assessed as inhibition of carrageenan-induced paw edema at 100 mg/kg, po after administered 60 mins prior to carrageenan-challenge measured after 3 hrs. It is filed as functional. In a few lines: as §2
Series [15] relates to Rattus norvegicus. Nature of the series: Gastrointestinal toxicity in albino rat assessed as ulcerogenic index at 50 mg/kg, po. The format is organism-based. Also noted: dose 50 mg/kg, route oral. As to conditions: in vivo. In a few lines: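 Albino rats (150–200 g), six per group, food but not water withheld 24 h. Compound given p.o. at 50 mg/kg; controls received 1% methyl cellulose. Rats fed 17 h, then killed; stomach opened along greater curvature and examined under 4× magnifier. Lesions scored as large (>2 mm), small (1–2 mm) or punctiform (<1 mm). Severity index = treated mean score minus control mean score.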

As for `CCOC(=O)C1=C(C)NC(OC)N(CC(=O)c2ccccc2)C1c1ccccc1` (stereo not drawn), the inhibition in vivo at 10 mg/kg in series [1] was 19.6%; in series [2] it was 23.3%; in [3], 26.3%; in [4] it was 1.43%; in series [5], 21.6%; in series [6] it was 0.59%. Moreover, the inhibition in vivo at 10 mg/kg is 29.4% in [7], 28.7% in series [8], 31% in series [12] and 13% in series [13]. The figures for the inhibition in vivo at 100 mg/kg in series [9], in [11] and in [14] were 42%, 39.8% and 41%, respectively. Moreover, the Activity in [10] is 40.14%. For the same compound, the UI in series [15] is 0.16.

In the case of `CC(C)Cc1ccc(C(C)C(=O)O)cc1` (stereo not drawn) [IBUPROFEN], in series [10], the Activity worked out at 62.55%. Further, the UI in series [15] turned out to be 1.97.

On to `COc1ccc2c(c1)c(CC(=O)O)c(C)n2C(=O)c1ccc(Cl)cc1` [INDOMETHACIN], for which the inhibition in vivo at 100 mg/kg was determined as 52.6% in [9], 46.4% in series [11] and 51.8% in [14].

With `CCOC(=O)C1=C(C)NC(OC)N(CC(=O)c2ccccc2)C1c1ccc(O)cc1` (stereo not drawn), the inhibition in vivo at 10 mg/kg in series [1] turned out to be 21.8%; in series [2], 27.8%; in [3], 28.5%; in series [4], 1.87%; in series [5], 23%; in series [6], 0.59%. For the same compound, the inhibition in vivo at 10 mg/kg in series [7] is 33%; in series [8], 31.4%; in series [12], 35.5%; in series [13], 15.2%. In addition, the values for the inhibition in vivo at 100 mg/kg in series [9], in series [11] and in series [14] were 42%, 39.8% and 40.9%, respectively. Besides, in [10], the Activity was 40.33%. For the same compound, the UI in [15] was determined as 0.18.

Regarding `CCOC(=O)C1=C(C)NC(OC)N(CC(=O)c2ccc(OC)cc2)C1c1ccc(O)cc1` (stereo not drawn), the inhibition in vivo at 10 mg/kg came out at 19.6% in [1]; 23.3% in series [2]; 26.3% in series [3]; 1.43% in series [4]; 21.6% in series [5]; 0.27% in series [6]. Further, the inhibition in vivo at 10 mg/kg in [7] worked out at 29.4%; in [8] it was 28%; in [12], 31%; in series [13] it was 12.7%. Moreover, the inhibition in vivo at 100 mg/kg in series [9] was 39.9%; in series [11], 37.6%; in series [14], 38.2%.

In the case of `CCOC(=O)C1=C(C)NC(OC)N(CC(=O)c2ccccc2)C1c1ccc(Cl)cc1` (stereo not drawn), the inhibition in vivo at 10 mg/kg is 20.5% in series [1]; 25.6% in series [2]; 28.4% in [3]; 1.87% in series [4]; 22.9% in [5]; 0.91% in series [6]. The inhibition in vivo at 10 mg/kg in series [7] came out at 32.1%; in [8] it was 29.7%; in series [12] it was 35.6%; in series [13] it was 15.2%. For the same compound, the inhibition in vivo at 100 mg/kg is 42% in [9], 39.8% in series [11] and 41% in series [14]. The Activity in series [10] is listed as 37.87%. In addition, in series [15], the UI was 0.45.
